# According to ChEMBL document CHEMBL4340551, “Design, synthesis and preliminary bioactivity studies of indomethacin derivatives as Bcl-2/Mcl-1 dual inhibitors” (Bioorg Med Chem, 2019):
# Legend:
# [1] = target: T1, Apoptosis regulator Bcl-2 (Homo sapiens, UniProt P10415); test: Inhibition of 5-FAM-tagged Bid-BH3 peptide binding to Bcl2 (unknown origin) by fluorescence polarization assay
# [2] = test system: Jurkat; test: Induction of apoptosis in human Jurkat cells assessed as necrotic cells level at 40 uM incubated for 48 hrs by annexin-V/FITC and propidium iodide staining based flow cytometry (reference value: 6.29%); type: functional
# [3] = test system: Jurkat; test: Induction of apoptosis in human Jurkat cells assessed as viable cells level at 20 uM incubated for 48 hrs by annexin-V/FITC and propidium iodide staining based flow cytometry (reference value: 86.5%); type: functional
# [4] = test system: K562; test: Antiproliferative activity against human K562 cells assessed as reduction in cell growth incubated for 48 hrs by MTT assay; type: functional, cell-based; details: K562, 48 h
# Procedure, shortened: (§1)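 PC-3, Jurkat and K562 cells grown in RPMI 1640 with 10% FBS at 37°C, 5% CO2. Cells seeded at 2000-4000 per well and left 8 h before compound addition at a range of concentrations. Exposure 48 h, then 0.5% MTT solution for 4 h. Formazan dissolved in DMSO and absorbance read at 570 nm. IC50 derived from concentrations and inhibitory ratios.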
# [5] = target: Induced myeloid leukemia cell differentiation protein Mcl-1 (Homo sapiens, UniProt Q07820); test: Inhibition of 5-FAM-tagged Bid-BH3 peptide binding to Mcl1 (unknown origin) by fluorescence polarization assay
# Sequence of Induced myeloid leukemia cell differentiation protein Mcl-1 (Q07820 whole entry): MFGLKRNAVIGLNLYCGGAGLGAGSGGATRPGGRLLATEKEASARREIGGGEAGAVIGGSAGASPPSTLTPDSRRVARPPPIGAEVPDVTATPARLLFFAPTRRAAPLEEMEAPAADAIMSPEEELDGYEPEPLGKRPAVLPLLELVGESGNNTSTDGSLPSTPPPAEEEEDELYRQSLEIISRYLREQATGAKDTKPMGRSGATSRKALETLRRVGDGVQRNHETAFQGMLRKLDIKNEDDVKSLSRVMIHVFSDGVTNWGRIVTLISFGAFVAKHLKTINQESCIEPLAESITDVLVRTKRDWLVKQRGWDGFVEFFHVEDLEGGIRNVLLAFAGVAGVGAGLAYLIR
# Procedure, shortened: (§2)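 Competitive fluorescence polarization in which compounds displace labelled Bid-BH3 peptide from the Bcl-2 family protein, read as a fall in mP. IC50 taken from mP versus concentration. Ki calculated from IC50, Kd, and the peptide and protein concentrations.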
# [6] = test system: Jurkat; test: Induction of apoptosis in human Jurkat cells assessed as early apoptotic cells level at 20 uM incubated for 48 hrs by annexin-V/FITC and propidium iodide staining based flow cytometry (reference value: 7.02%); type: functional
# [7] = test system: Jurkat; test: Induction of apoptosis in human Jurkat cells assessed as late apoptotic cells level at 40 uM incubated for 48 hrs by annexin-V/FITC and propidium iodide staining based flow cytometry (reference value: 6.29%); type: functional
# [8] = test system: Jurkat; test: Antiproliferative activity against human Jurkat cells assessed as reduction in cell growth incubated for 48 hrs by MTT assay; type: functional, cell-based; procedure, shortened: as §1
# [9] = test system: Jurkat; test: Induction of apoptosis in human Jurkat cells assessed as late apoptotic cells level at 20 uM incubated for 48 hrs by annexin-V/FITC and propidium iodide staining based flow cytometry (reference value: 6.29%); type: functional
# [10] = test system: Jurkat; test: Induction of apoptosis in human Jurkat cells assessed as early apoptotic cells level at 40 uM incubated for 48 hrs by annexin-V/FITC and propidium iodide staining based flow cytometry (reference value: 7.02%); type: functional
# [11] = target: Bcl-2-like protein 1 (Homo sapiens, UniProt Q07817); test: Inhibition of 5-FAM-tagged Bid-BH3 peptide binding to Bcl-XL (unknown origin) by fluorescence polarization assay; procedure, shortened: as §2
# Sequence of Bcl-2-like protein 1 (Q07817 whole entry): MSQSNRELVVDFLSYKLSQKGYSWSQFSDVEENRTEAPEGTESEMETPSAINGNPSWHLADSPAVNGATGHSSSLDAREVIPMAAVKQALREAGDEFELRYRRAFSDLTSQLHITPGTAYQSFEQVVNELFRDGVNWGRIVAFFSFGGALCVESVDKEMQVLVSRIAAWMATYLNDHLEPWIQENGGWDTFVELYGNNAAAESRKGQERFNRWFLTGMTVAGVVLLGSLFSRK
# [12] = test system: Jurkat; test: Induction of apoptosis in human Jurkat cells assessed as necrotic cells level at 20 uM incubated for 48 hrs by annexin-V/FITC and propidium iodide staining based flow cytometry (reference value: 6.29%); type: functional
# [13] = test system: Jurkat; test: Induction of apoptosis in human Jurkat cells assessed as viable cells level at 40 uM incubated for 48 hrs by annexin-V/FITC and propidium iodide staining based flow cytometry (reference value: 86.5%); type: functional
# [14] = target: T1, Apoptosis regulator Bcl-2; test: Potency index, ratio of Ki for UMI77 to Ki for test compound for inhibition of 5-FAM-tagged Bid-BH3 peptide binding to Bcl2 (unknown origin) by fluorescence polarization assay
# [15] = target: T1, Apoptosis regulator Bcl-2; test: Potency index, ratio of Ki for WL276 to Ki for test compound for inhibition of 5-FAM-tagged Bid-BH3 peptide binding to Bcl2 (unknown origin) by fluorescence polarization assay
# [16] = test system: PC-3; test: Antiproliferative activity against human PC3 cells assessed as reduction in cell growth incubated for 48 hrs by MTT assay; type: functional, cell-based; details: PC-3, 48 h; procedure, shortened: as §1
# T1 sequence (P10415 whole entry): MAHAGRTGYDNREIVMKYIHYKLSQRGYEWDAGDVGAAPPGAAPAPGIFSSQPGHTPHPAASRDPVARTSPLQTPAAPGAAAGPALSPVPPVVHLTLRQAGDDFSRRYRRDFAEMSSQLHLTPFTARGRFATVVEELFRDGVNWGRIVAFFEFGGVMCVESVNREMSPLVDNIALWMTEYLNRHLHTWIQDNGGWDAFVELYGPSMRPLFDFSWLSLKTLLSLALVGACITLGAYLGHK
Structure (SMILES),Ki ([1]; read-out: Ki) [µM],Ratio Ki [14],Ratio Ki [15],also measured
COc1ccc2c(c1)c(CC(=O)N[C@H](C(=O)NS(=O)(=O)c1ccc(Cl)c([N+](=O)[O-])c1)C(C)C)c(C)n2C(=O)c1ccc(Cl)cc1,–,–,–,Ki [1]: Not Active
Cc1ccc(S(=O)(=O)NC(=O)[C@H](Cc2ccccc2)N2C(=O)/C(=C/c3ccc(-c4ccccc4)cc3)SC2=S)cc1,1.5,–,–,Activity [2]: 0.3%; Activity [3]: 70.7%; IC50 [4]: 42.3 µM; Ki [5]: 1.1 µM; Activity [6]: 15.5%; Activity [7]: 16.8%; IC50 [8]: 31.8 µM; Activity [9]: 13.6%; Activity [10]: 17.4%; Ki ([11]; read-out: Ki): 1.3 µM; Activity [12]: 0.22%; Activity [13]: 65.5%
O=C(O)CSc1cc(NS(=O)(=O)c2ccc(Br)cc2)c2ccccc2c1O,2.9,–,–,Ki [5]: 0.18 µM; Ki ([11]; read-out: Ki): 7.85 µM
CCCOc1ccc(C[C@H](NC(=O)Cc2c(C)n(C(=O)c3ccc(Cl)cc3)c3ccc(OC)cc23)C(=O)NS(=O)(=O)c2ccc(Cl)c([N+](=O)[O-])c2)cc1,1.3,–,–,–
COc1ccc2c(c1)c(CC(=O)N[C@@H](Cc1ccc(OCc3ccc([N+](=O)[O-])cc3)cc1)C(=O)NS(=O)(=O)c1ccc(Cl)c([N+](=O)[O-])c1)c(C)n2C(=O)c1ccc(Cl)cc1,0.51,5 to 6,2 to 3,–
COc1ccc2c(c1)c(CC(=O)NCC(=O)NS(=O)(=O)c1ccc(Br)cc1)c(C)n2C(=O)c1ccc(Cl)cc1,–,–,–,Ki [1]: Not Active
COc1ccc2c(c1)c(CC(=O)N[C@@H](Cc1ccc(OCc3ccccc3Br)cc1)C(=O)NS(=O)(=O)c1ccc(Cl)c([N+](=O)[O-])c1)c(C)n2C(=O)c1ccc(Cl)cc1,0.45,5 to 6,2 to 3,IC50 [16]: 36.1 µM; IC50 [4]: 41.5 µM; Ki [5]: 0.52 µM; IC50 [8]: 34 µM; Ki [11]: Not Active
COc1ccc(C[C@H](NC(=O)Cc2c(C)n(C(=O)c3ccc(Cl)cc3)c3ccc(OC)cc23)C(=O)NS(=O)(=O)c2ccc(Br)cc2)cc1,> 5,–,–,–
COc1ccc2c(c1)c(CC(=O)N[C@@H](Cc1ccccc1)C(=O)NS(=O)(=O)c1ccc(Cl)c([N+](=O)[O-])c1)c(C)n2C(=O)c1ccc(Cl)cc1,> 5,–,–,–
COc1ccc2c(c1)c(CC(=O)N[C@@H](Cc1c[nH]c3ccccc13)C(=O)NS(=O)(=O)c1ccc(Cl)c([N+](=O)[O-])c1)c(C)n2C(=O)c1ccc(Cl)cc1,> 5,–,–,–
COc1ccc2c(c1)c(CC(=O)N[C@@H](Cc1ccccc1)C(=O)NS(=O)(=O)c1ccc(Br)cc1)c(C)n2C(=O)c1ccc(Cl)cc1,> 5,–,–,–
COc1ccc2c(c1)c(CC(=O)N[C@@H](Cc1ccc(Br)cc1)C(=O)NS(=O)(=O)c1ccc(Cl)c([N+](=O)[O-])c1)c(C)n2C(=O)c1ccc(Cl)cc1,0.59,–,–,–
COc1ccc2c(c1)c(CC(=O)N[C@@H](Cc1ccc(OCc3cccc(C)c3)cc1)C(=O)NS(=O)(=O)c1ccc(Cl)c([N+](=O)[O-])c1)c(C)n2C(=O)c1ccc(Cl)cc1,0.43,5 to 6,2 to 3,IC50 [16]: 28.6 µM; IC50 [4]: 38.8 µM; Ki [5]: 0.49 µM; IC50 [8]: 30.3 µM; Ki [11]: Not Active
COc1ccc2c(c1)c(CC(=O)N[C@@H](C)C(=O)NS(=O)(=O)c1ccc(Cl)c([N+](=O)[O-])c1)c(C)n2C(=O)c1ccc(Cl)cc1,–,–,–,Ki [1]: Not Active
COc1ccc2c(c1)c(CC(=O)N[C@@H](Cc1ccc(OC(C)C)cc1)C(=O)NS(=O)(=O)c1ccc(Cl)c([N+](=O)[O-])c1)c(C)n2C(=O)c1ccc(Cl)cc1,> 5,–,–,–
COc1ccc2c(c1)c(CC(=O)N[C@@H](Cc1ccccc1)C(=O)NS(=O)(=O)c1ccccc1)c(C)n2C(=O)c1ccc(Cl)cc1,–,–,–,Ki [1]: Not Active
COc1ccc2c(c1)c(CC(=O)N[C@@H](Cc1ccc(OCc3ccccc3C#N)cc1)C(=O)NS(=O)(=O)c1ccc(Cl)c([N+](=O)[O-])c1)c(C)n2C(=O)c1ccc(Cl)cc1,0.67,5 to 6,2 to 3,–
COc1ccc2c(c1)c(CC(=O)N[C@@H](Cc1ccc(OCc3ccccc3)cc1)C(=O)NS(=O)(=O)c1ccc(Br)cc1)c(C)n2C(=O)c1ccc(Cl)cc1,0.53,5 to 6,2 to 3,–
COc1ccc2c(c1)c(CC(=O)N[C@@H](Cc1ccc(OCc3ccccc3)cc1)C(=O)NS(=O)(=O)c1ccc(Cl)c([N+](=O)[O-])c1)c(C)n2C(=O)c1ccc(Cl)cc1,0.52,5 to 6,2 to 3,–
COc1ccc2c(c1)c(CC(=O)N[C@@H](Cc1ccc(OCc3ccc(C#N)cc3)cc1)C(=O)NS(=O)(=O)c1ccc(Cl)c([N+](=O)[O-])c1)c(C)n2C(=O)c1ccc(Cl)cc1,0.47,5 to 6,2 to 3,IC50 [16]: 39.3 µM; IC50 [4]: 49.2 µM; Ki [5]: 0.53 µM; IC50 [8]: 83.5 µM; Ki [11]: Not Active

# The next lines start with results.
Ki ([1]; read-out: Ki) [µM],Ratio Ki [14],Ratio Ki [15],Structure (SMILES),also measured
> 5,–,–,COc1ccc(C[C@H](NC(=O)Cc2c(C)n(C(=O)c3ccc(Cl)cc3)c3ccc(OC)cc23)C(=O)NS(=O)(=O)c2ccc(Cl)c([N+](=O)[O-])c2)cc1,–
0.56,5 to 6,2 to 3,COc1ccc2c(c1)c(CC(=O)N[C@@H](Cc1ccc(OCc3ccc(C)cc3)cc1)C(=O)NS(=O)(=O)c1ccc(Cl)c([N+](=O)[O-])c1)c(C)n2C(=O)c1ccc(Cl)cc1,–
> 5,–,–,COc1ccc2c(c1)c(CC(=O)N[C@@H](CC(C)C)C(=O)NS(=O)(=O)c1ccc(Cl)c([N+](=O)[O-])c1)c(C)n2C(=O)c1ccc(Cl)cc1,–
> 5,–,–,COc1ccc2c(c1)c(CC(=O)N[C@@H](CCSC)C(=O)NS(=O)(=O)c1ccc(Cl)c([N+](=O)[O-])c1)c(C)n2C(=O)c1ccc(Cl)cc1,–
4.9,–,–,CCC(C)[C@H](NC(=O)Cc1c(C)n(C(=O)c2ccc(Cl)cc2)c2ccc(OC)cc12)C(=O)NS(=O)(=O)c1ccc(Cl)c([N+](=O)[O-])c1 (stereo not given in full),–
0.63,5 to 6,2 to 3,COc1ccc2c(c1)c(CC(=O)N[C@@H](Cc1ccc(OCc3ccc([N+](=O)[O-])cc3)cc1)C(=O)NS(=O)(=O)c1ccc(Br)cc1)c(C)n2C(=O)c1ccc(Cl)cc1,–
0.56,5 to 6,2 to 3,COc1ccc2c(c1)c(CC(=O)N[C@@H](Cc1ccc(OCc3ccc4ccccc4c3)cc1)C(=O)NS(=O)(=O)c1ccc(Cl)c([N+](=O)[O-])c1)c(C)n2C(=O)c1ccc(Cl)cc1,–
0.48,5 to 6,2 to 3,COc1cccc(COc2ccc(C[C@H](NC(=O)Cc3c(C)n(C(=O)c4ccc(Cl)cc4)c4ccc(OC)cc34)C(=O)NS(=O)(=O)c3ccc(Cl)c([N+](=O)[O-])c3)cc2)c1,IC50 [16]: 31.7 µM; IC50 [4]: 36.2 µM; IC50 [8]: 35.9 µM
0.44,5 to 6,2 to 3,COc1ccc2c(c1)c(CC(=O)N[C@@H](Cc1ccc(OCc3cccc(C#N)c3)cc1)C(=O)NS(=O)(=O)c1ccc(Cl)c([N+](=O)[O-])c1)c(C)n2C(=O)c1ccc(Cl)cc1,IC50 [16]: 38.2 µM; IC50 [4]: 51.6 µM; Ki [5]: 0.48 µM; IC50 [8]: 55.2 µM; Ki [11]: Not Active
